From ChEMBL document CHEMBL1124503, “The role of position 4 in angiotensin II antagonism: a structure-activity study” (J Med Chem, 1989)
Where a SMILES comes first, the peptide text is derived from it. [ ]: non-standard residue; d: D form. Phe(4-NO2) = N[C@@H](Cc1ccc([N+](=O)[O-])cc1)C(=O)O; Phe(4-I) = N[C@@H](Cc1ccc(I)cc1)C(=O)O; Sar = CNCC(=O)O

Key:
Oryctolagus cuniculus [1] = species: Oryctolagus cuniculus; assay: Antagonist activity pA2, was measured in the in vitro rabbit aorta strip assay; + = mixed agonist-antagonist effects seen above 100n g/mL; type: functional
Outline: (§1)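 Isolated rabbit aorta strip (method of Rioux et al.); pA2 against the ANG II dose-response curve, determined at low antagonist doses within the competitive-inhibition range.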

Oryctolagus cuniculus [2] = species: Oryctolagus cuniculus; assay: Agonist, ''ANG II-like'' activity was measured in the in vitro rabbit aorta strip assay; + = mixed agonist-antagonist effects seen above 100n g/mL; type: functional
Outline: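 Isolated rabbit aorta strip (method of Rioux et al.); contractile agonist activity expressed as percent of the response to ANG II.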

Oryctolagus cuniculus [3] = species: Oryctolagus cuniculus; assay: Antagonist activity pA2, was measured in the in vitro rabbit aorta strip assay; type: functional; conditions: read-out: pA2 (converted); outline: as §1
Rattus norvegicus [4] = assay: Residual ANG II-like antagonist activity, ID50 was measured in vivo, in the rat blood pressure assay; Partial angonist; type: functional, organism-based; conditions: filed as partial agonist
[5] = molecular target: Angiotensin II receptor (Rattus norvegicus) (UniProt P29089+P25095+P35351); assay: In vivo blood pressure increase produced by a 1 ug bolus i.v.; type: functional, organism-based
Outline: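 Rat blood pressure assay (Regoli et al.); agonist activity read as the mmHg rise in blood pressure after a 1 μg intravenous bolus of compound.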

[6] = system: Angiotensin II receptor (Oryctolagus cuniculus); assay: Angiotensin II-like agonist activity, measured in the in vitro rabbit aorta strip assay
Rattus norvegicus [7] = assay: Residual ANG II-like antagonist activity, ID50 was measured in vivo, in the rat blood pressure assay; + means slight antagonist effect; type: functional, organism-based; conditions: filed as antagonist

| Activity [6] | Compound | pA2 (Oryctolagus cuniculus [1]) | Activity (Oryctolagus cuniculus [2]) | Kb (Oryctolagus cuniculus [3]) | ID50 (Rattus norvegicus [4]) | Blood pressure [5] | ID50 (Rattus norvegicus [7]) |
| --- | --- | --- | --- | --- | --- | --- | --- |
| – | CC[C@H](C)[C@H](NC(=O)[C@H](Cc1ccc([N+](=O)[O-])cc1)NC(=O)[C@@H](NC(=O)[C@H](CCCN=C(N)N)NC(=O)CNC)C(C)C)C(=O)N[C@@H](Cc1c[nH]cn1)C(=O)N1CCC[C@H]1C(=O)N[C@@H](Cc1ccccc1)C(=O)O (H-[Sar]RV[Phe(4-NO2)]IHPF-OH) | mixed agonist-antagonist effects seen above 100n g/mL | mixed agonist-antagonist effects seen above 100n g/mL | – | – | – | – |
| 0% | CC[C@H](C)[C@H](NC(=O)[C@H](Cc1ccc(I)cc1)NC(=O)[C@@H](NC(=O)[C@H](CCCN=C(N)N)NC(=O)CNC)C(C)C)C(=O)N[C@@H](Cc1c[nH]cn1)C(=O)N1CCC[C@H]1C(=O)N[C@@H](Cc1ccccc1)C(=O)O (H-[Sar]RV[Phe(4-I)]IHPF-OH) | – | – | 251 nM | Partial agonist | 80 mmHg | – |
| 11% | H-DRVFIHPF-OH | – | – | – | – | 20 mmHg | Partial antagonist |
